# An excerpt weighted towards active compounds, which were near 5.8% of everything screened.
# WT yeast gro inh = growth inhibition of WT strain, primary screen, mitochondrial fusion inhibitor project, WT and mutant strains, chemical genetic; mitochondrial fusion phenotypic screen; inhibition, % at 10 µM; actives 2.1% (n = 190,000); in the data active means inhibition above about 58%; tested in S. cerevisiae
# NCF1 inh = p47phox/p22phox peptide binding inhibitors, primary screen, biochemical, uHTS, NADPH oxidase regulatory subunit; Neutrophil cytosol factor 1 (Homo sapiens), P14598; actives 0.53% (n = 220,000); fluorescence polarization, 2 h; inhibition, % at 24.7 µM;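 active means inhibition above about 30%, limit read from the data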
# Target sequence (P14598 whole entry, looked up): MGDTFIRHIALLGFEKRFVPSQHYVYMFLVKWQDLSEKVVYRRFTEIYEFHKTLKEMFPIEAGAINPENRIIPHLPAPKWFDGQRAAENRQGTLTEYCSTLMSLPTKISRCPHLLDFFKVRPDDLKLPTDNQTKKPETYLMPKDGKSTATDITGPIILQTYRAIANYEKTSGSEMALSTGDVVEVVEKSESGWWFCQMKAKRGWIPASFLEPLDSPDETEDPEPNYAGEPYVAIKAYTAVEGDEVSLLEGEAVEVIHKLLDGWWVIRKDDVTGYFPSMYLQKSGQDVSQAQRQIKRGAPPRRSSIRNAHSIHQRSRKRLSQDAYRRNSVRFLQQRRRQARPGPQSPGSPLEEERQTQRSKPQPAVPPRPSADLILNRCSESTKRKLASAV
# ROMK mod = ROMK potassium channel modulators, primary screen, cell-based, thallium flux, MLSMR library. B-score at 10 µM. AID 1918, 2009. ATP-sensitive inward rectifier potassium channel 1 (Homo sapiens), P48048. Tet-inducible ROMK, thallium flux fluorescence; actives lie on both sides. actives 2% (n = 130,000);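 active means signal ratio slope over the read window, or its plate-corrected B-score, at least 3 SD from the plate mean, either direction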;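 further: B-score of the F/F0 ratio slope over 7 to 12 s after thallium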
# 14-3-3 Bad PPI = inhibitors of 14-3-3 zeta/Bad binding, primary screen, biochemical, TR-FRET, bovine 14-3-3 zeta; TR-FRET 14-3-3zeta/Dy647-pBad peptide displacement, 1 h; inhibition, % at 21.7 µM; actives 0.71% (n = 220,000); AID 781, 2007;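 active means inhibition above about 70%, limit read from the data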
# Target sequence (P63103 whole entry, looked up): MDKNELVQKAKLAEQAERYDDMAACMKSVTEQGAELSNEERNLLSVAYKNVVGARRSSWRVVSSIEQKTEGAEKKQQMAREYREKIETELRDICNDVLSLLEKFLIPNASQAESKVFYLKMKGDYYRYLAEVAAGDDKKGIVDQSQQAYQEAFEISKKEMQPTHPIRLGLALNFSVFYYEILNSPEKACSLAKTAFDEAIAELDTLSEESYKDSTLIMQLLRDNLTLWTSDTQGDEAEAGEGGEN
# RBBP9 inh = human RBBP9 inhibitors, primary screen, biochemical, fluorescence polarization, FP-Rh probe, HTS; Serine hydrolase RBBP9 (Homo sapiens), O75884; recombinant RBBP9; inhibition, % at 7.94 µM; actives 0.2% (n = 220,000);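 active means inhibition above the campaign mean of all tested compounds plus 3 SD, cut at about 14% in these data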
#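 Measured by – fluorescence polarization · Test system – RBBP9 protein · Input – 2.5 µM RBBP9 dispensing solution, before mixing · Measure – percent inhibition from mP, scaled between DMSO and no-protein wells · Benchmarks – DMSO-treated enzyme wells and wells lacking RBBP9 · Times – preincubation 30 min plus labeling 45 min at 25 °C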
# KCC2 mod = KCC2 cotransporter modulators, thallium flux, primary screen, cell-based, HEK293 KCC2, FluoZin-2 fluorescence, MLSMR; Solute carrier family 12 member 5 (Homo sapiens), Q9H2X9; KCC2 cells, thallium flux FluoZin-2 fluorescence; B-score of Tl+ flux slope (higher = more flux/activation; lower = inhibition) at 10 µM; actives 2.2% (n = 190,000);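 active means thallium flux slope and its plate-corrected score both differing from the plate sample mean at a set confidence after two filtering rounds, in either direction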;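 further: slope of fluorescence scaled to starting intensity during 10 to 20 s after thallium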
# ROMK hit retest = ROMK channel modulator hit retest, confirmation, cell-based, thallium flux, duplicate, resupplied hits | fluorescence ratio; hits give low values | actives 54% (n = 3,000) | shares compounds with ROMK mod | normalized thallium flux (F/F0 slope) at 10 µM;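 active means Flux at 10 µM at least 3 SD below or above vehicle control mean in one or both replicates; inconclusive means no clear call, values can overlap the other calls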
# Hits are given with their value; n = inactive; u = inconclusive; x = no result shown.
SMILES,WT yeast gro inh,NCF1 inh,ROMK mod,14-3-3 Bad PPI,RBBP9 inh,KCC2 mod,ROMK hit retest
COc1ccc(OC)c(NC(=O)c2cccnc2Sc2ccccc2)c1,n,n,n,n,n,n,x
CCCC1=C(C(=O)OCC)C(c2cccs2)C(C#N)=C(N)O1 (stereo not drawn),n,n,2.3,n,n,n,n
COc1ccc(/C=C(\CC(=O)O)c2nc3ccccc3s2)cc1O,n,n,n,n,n,n,x
O=C(O)CSc1ccc(NC(=O)Nc2ccccc2F)cc1,x,n,x,n,n,n,x
COc1ccc(N(C(=O)CCl)C(C(=O)NCCc2ccccc2)c2cccs2)cc1Cl (stereo not drawn),n,n,-3.29,n,n,n,0.0626
COc1ccc(OCC(N)=O)cc1,n,n,x,n,n,x,n
Cc1cc(C)c2cc(C(=O)Nc3ccccc3)[nH]c2c1,x,n,x,n,n,n,n
CC1(C)C2CCC(C2)C1(C)NC(=O)CNCC1CCCCC1 (stereo not drawn),n,n,n,n,n,n,x
C=CCn1c(Sc2ccccc2)nc2c1c(=O)[nH]c(=O)n2C,n,n,x,n,n,n,x
c1ccc(CC2=NCCN2)cc1,n,54,3.1,n,n,x,n
Cc1nn(Cc2ccccc2)c(Cl)c1/C=C/C(=O)OCC(=O)N1CCCC1=O,n,n,n,n,n,n,x
COc1ccccc1C(=O)NNC(=O)c1cccc(F)c1,n,n,n,n,n,n,x
Nc1nc(NCc2ccco2)nc(N2CCCCCC2)c1[N+](=O)[O-],n,n,x,n,n,n,0.0622
O=C(O)c1cccc(NC2=C(Cl)C(=O)c3ccccc3C2=O)c1,n,n,n,n,n,n,0.056
Cc1cc(=O)[nH]c(N/N=C/c2ccc(OC(=O)c3cccnc3)cc2)n1,n,n,n,n,n,n,x
Cn1c(C2CCCCC2)nc2c1c(=O)[nH]c(=O)n2Cc1ccccc1,n,n,3.2,n,n,n,0.098
Cc1ccccc1C(=O)NC(=S)Nc1ccc(Cc2ccncc2)cc1,n,n,n,n,n,n,x
CCCCc1ccc(NC(=O)c2cnccn2)cc1,n,n,n,n,n,n,x
NC(N)=N/N=C/c1ccc2cccc(OCc3ccccc3)c2n1,x,n,-3.7,n,n,n,0.049
COc1ccccc1CNC(=O)C/C(C)=N/NC(=O)COc1ccc(C)cc1Br,n,n,2.8,n,n,n,n
CCOC(=O)Cn1cc(/C=C/[N+](=O)[O-])c2ccccc21,n,n,-3.45,n,n,n,0.0355
Cc1ccc(OCC(O)Cn2c(=N)n(Cc3ccccc3)c3ccccc32)cc1 (stereo not drawn),n,n,-4.6,n,n,x,0.052
N#C/C(=C\c1ccc(Cl)c([N+](=O)[O-])c1)c1ccccn1,n,n,-6.93,n,n,n,0.0532
c1ccc(CCNc2nc(-c3ccccn3)nc3ccccc23)cc1,x,n,x,n,n,n,u
CCC(C(=O)Nc1cccc(C(=O)O)c1C)c1ccccc1 (stereo not drawn),n,n,n,n,n,n,x
SMILES,WT yeast gro inh,NCF1 inh,ROMK mod,14-3-3 Bad PPI,RBBP9 inh,KCC2 mod,ROMK hit retest
COc1ccc(Nc2c([N+](=O)[O-])ccc3c2=NC2(CCCCC2)N=3)cc1,n,n,x,n,n,x,x
CCc1cccc(CC)c1NC(=O)COC(=O)CC1c2ccccc2CCN1S(=O)(=O)c1ccc(F)cc1 (stereo not drawn),n,n,-3.76,n,n,x,0.0597
O=C(COC(=O)c1ccc(O)cc1)Nc1ncc(Cl)cc1Cl,n,n,n,n,n,n,x
Oc1ccc(Nc2nc(NCC3CCCO3)c3ccccc3n2)cc1 (stereo not drawn),n,n,-5.5,n,n,n,0.055
Cc1cc(/C=N/n2cnnc2)c(C)n1-c1ccc(Cl)cc1Cl,n,n,3.2,n,n,n,u
N#C/C(C(N)=O)=C1/CCc2ccccc2N1,n,n,4.7,n,n,n,n
Cc1cc(Cl)ccc1OCc1cn2cccnc2n1,n,n,4.07,n,n,n,u
O=C(Nc1ccc(Cl)cc1Cl)N1CCN(c2ncccn2)CC1,n,n,-3.8,n,n,n,n
O=C(CCCCn1c(=O)c2ccccc2n(Cc2ccccc2F)c1=O)NC1CCN(Cc2ccccc2)CC1,n,n,n,n,n,n,x
N#CC(C#N)=C1C=CC=CN1/C(=C\c1ccco1)C(=O)c1ccccc1,n,n,-6.04,n,n,n,0.0358
COc1ccc2c(C)cc(SC3CCOC3=O)nc2c1 (stereo not drawn),n,n,n,n,n,n,x
COCCCNC(=O)C1CCC(CNS(=O)(=O)c2ccc(Cl)cc2)CC1 (stereo not drawn),n,n,x,n,n,n,n
Cc1cc(/C=C2/C(=N)N3C(=NC2=O)SN=C3S(C)(=O)=O)c(C)n1-c1ccc(F)cc1,n,n,n,n,n,n,x
COc1ccc(OCC(O)Cn2c(=N)n(Cc3ccccc3)c3ccccc32)cc1 (stereo not drawn),n,n,-7,n,n,n,0.048
CCCSC1=N/C(=C/c2ccsc2)C(=O)N1c1ccccc1,n,n,n,n,n,n,x
Cc1ccc(S(=O)(=O)N2CCCCC2)cc1C(=O)Nc1ccc(S(=O)(=O)Nc2ncccn2)cc1,x,n,x,n,n,x,x
O=C(Nc1cccnc1)c1cc(-c2ccccc2O)on1,x,n,3.04,n,n,n,u
CCCCCCCCNC(=S)NCCN1CCCCC1,n,n,-2.59,n,n,n,0.0482
Fc1ccccc1OCC1CCCN(Cc2nc(CC3CC3)no2)C1 (stereo not drawn),n,n,n,n,n,n,x
Oc1c(CN2CCOCC2)cc(-c2ccccc2)cc1CN1CCOCC1,n,n,n,n,n,n,x
C/C(N)=C(/C#N)C(=O)COC(=O)CNS(=O)(=O)c1c(F)cccc1F,n,n,n,n,n,n,x
O=c1c([N+](=O)[O-])cc(C(F)(F)F)cn1Cc1c(Cl)cccc1Cl,n,n,x,n,n,n,n
CCN(CC)C(=O)C[n+]1cccc(C(N)=O)c1,n,n,n,n,n,n,x

# Compound activity as filed in PubChem.
